Experimental data as given in ChEMBL document CHEMBL3351667, “A chemical tuned strategy to develop novel irreversible EGFR-TK inhibitors with improved safety and pharmacokinetic profiles” (J Med Chem, 2014).

How the values were obtained:
[1] = molecular target: T1, hERG (KCNH2) (Homo sapiens, UniProt Q12809); test: Inhibition of human ERG assessed as reduction in channel currents at 0.1 uM
[2] = molecular target: T1, hERG (KCNH2); test: Inhibition of human ERG assessed as reduction in channel currents at 1 uM
[3] = test system: NCI-H1975; test: Antitumor activity against human NCI-H1975 cells xenografted in nude mouse assessed as reduction in tumor growth at 30 mg/kg/day, ig relative to untreated control; format: functional; settings: route intragastric
[4] = test system: NCI-H1975; test: Antitumor activity against human NCI-H1975 cells xenografted in nude mouse assessed as reduction in tumor growth at 60 mg/kg/day, ig relative to untreated control; format: functional; settings: route intragastric
[5] = molecular target: T1, hERG (KCNH2); test: Inhibition of human ERG assessed as reduction in channel currents at 10 uM
[6] = Oral bioavailability in BALB/c mouse at 10 mg/kg after 24 hrs by LC/MS/MS method; format: ADME, organism-based; settings: in vivo
[7] = test system: NCI-H1975; test: cells; format: functional, cell-based; settings: Homo sapiens, NCI-H1975, 48 h
[8] = molecular target: T2, Cytochrome P450 1A2 (Homo sapiens, UniProt P05177); test: Inhibition of CYP1A2 in human hepatic microsomes after 20 mins by LC/MS/MS method; format: ADME, Liver
T2 sequence (P05177 whole entry): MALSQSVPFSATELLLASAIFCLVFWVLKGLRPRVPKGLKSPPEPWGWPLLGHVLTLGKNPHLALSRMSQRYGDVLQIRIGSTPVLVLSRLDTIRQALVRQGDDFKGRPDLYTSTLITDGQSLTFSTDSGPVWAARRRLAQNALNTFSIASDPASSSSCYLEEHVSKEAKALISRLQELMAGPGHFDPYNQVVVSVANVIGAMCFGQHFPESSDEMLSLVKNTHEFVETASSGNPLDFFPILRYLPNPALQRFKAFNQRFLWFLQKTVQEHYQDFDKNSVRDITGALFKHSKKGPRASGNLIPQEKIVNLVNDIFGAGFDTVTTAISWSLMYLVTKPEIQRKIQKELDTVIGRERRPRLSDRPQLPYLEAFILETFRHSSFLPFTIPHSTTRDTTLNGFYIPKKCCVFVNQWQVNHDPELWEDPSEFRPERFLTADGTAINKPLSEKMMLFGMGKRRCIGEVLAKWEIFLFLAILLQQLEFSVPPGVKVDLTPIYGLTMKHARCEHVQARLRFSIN

[9] = molecular target: Cytochrome P450 3A4 (Homo sapiens, UniProt P08684); test: Inhibition of CYP3A4 in human hepatic microsomes after 20 mins by LC/MS/MS method; format: ADME, Liver
[10] = molecular target: Cytochrome P450 2C9 (Homo sapiens, UniProt P11712); test: Inhibition of CYP2C9 in human hepatic microsomes after 20 mins by LC/MS/MS method; format: ADME, Liver
[11] = molecular target: Receptor tyrosine-protein kinase erbB-2 (Homo sapiens, UniProt P04626); test: Inhibition of wild type HER2 (unknown origin) incubated for 5 mins by HTRF assay
[12] = Intrinsic clearance in dog liver microsomes assessed per mg protein at 1 uM in presence of NADPH after 0.5 to 30 mins by LC/MS/MS method; format: ADME, Canis lupus familiaris; settings: read-out: CLH
[13] = molecular target: Epidermal growth factor receptor (Homo sapiens, UniProt P00533, T790M); format: protein assay
[14] = test system: SW-620; test: Growth inhibition of human SW620 cells at 5 uM; format: functional; settings: read-out: GI
[15] = molecular target: Cytochrome P450 2C19 (Homo sapiens, UniProt P33261); test: Inhibition of CYP2C19 in human hepatic microsomes after 20 mins by LC/MS/MS method; format: ADME, Liver
[16] = Cmax in BALB/c mouse at 10 mg/kg, po after 24 hrs by LC/MS/MS method; format: ADME, organism-based; parameters: dose 10 mg/kg, route oral; settings: in vivo
[17] = test system: Mus musculus; test: Apparent volume of distribution in BALB/c mouse at 10 mg/kg, po after 24 hrs by LC/MS/MS method; format: ADME, organism-based; parameters: dose 10 mg/kg, route oral; settings: in vivo
[18] = Ratio of drug level in lung to plasma in BALB/c mouse at 30 mg/kg, po after 6 hrs by LC/MS/MS method; format: ADME, organism-based; parameters: dose 30 mg/kg, route oral
Summary of the method: (§1)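 BALB/c mice received a single oral dose of 30 mg/kg. Drug concentrations in lung, brain and plasma were measured at multiple time points over 6 h. Mean tissue levels are expressed as a lung/plasma/brain ratio, with plasma set to 1.0.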

[19] = Intrinsic clearance in mouse liver microsomes assessed per mg protein at 1 uM in presence of NADPH after 0.5 to 30 mins by LC/MS/MS method; format: ADME; settings: read-out: CLH
[20] = Apparent clearance in BALB/c mouse at 10 mg/kg, po after 24 hrs by LC/MS/MS method; format: ADME, organism-based; parameters: dose 10 mg/kg, route oral; settings: BALB/c, in vivo, read-out: CL(app)
[21] = test system: A-431; test: cells; format: functional, cell-based; settings: Homo sapiens, A-431, 48 h
[22] = Intrinsic clearance in human liver microsomes assessed per mg protein at 1 uM in presence of NADPH after 0.5 to 30 mins by LC/MS/MS method; format: ADME; settings: read-out: CLH
[23] = Intrinsic clearance in rat liver microsomes assessed per mg protein at 1 uM in presence of NADPH after 0.5 to 30 mins by LC/MS/MS method; format: ADME; settings: read-out: CLH
[24] = Intrinsic clearance in monkey liver microsomes assessed per mg protein at 1 uM in presence of NADPH after 0.5 to 30 mins by LC/MS/MS method; format: ADME, Macaca mulatta; settings: rhesus monkey, read-out: CLH
[25] = Ratio of drug level in brain to plasma in BALB/c mouse at 30 mg/kg, po after 6 hrs by LC/MS/MS method; format: ADME, organism-based; parameters: dose 30 mg/kg, route oral; settings: read-out: BPR; summary of the method: as §1
[26] = molecular target: Cytochrome P450 2D6 (Homo sapiens, UniProt P10635); test: Inhibition of CYP2D6 in human hepatic microsomes after 20 mins by LC/MS/MS method; format: ADME, Liver
[27] = AUC (0 to infinity) in BALB/c mouse at 10 mg/kg, po after 24 hrs by LC/MS/MS method; format: ADME, organism-based, Plasma; parameters: dose 10 mg/kg, route oral, time infinity; settings: BALB/c, plasma
[28] = test system: NCI-H1975; test: Antitumor activity against human NCI-H1975 cells xenografted in nude mouse assessed as reduction in tumor growth at 15 mg/kg/day, ig relative to untreated control; format: functional; settings: route intragastric
[29] = test system: NCI-H1975; test: Antitumor activity against human NCI-H1975 cells xenografted in nude mouse assessed as reduction in tumor growth at 15 to 60 mg/kg/day, ig relative to untreated control; format: functional, organism-based
[30] = test system: NCI-H1975; test: Toxicity in human NCI-H1975 cells xenografted nude mouse assessed as induction of mortality at 30 mg/kg/day, ig; format: organism-based; parameters: route intragastric; settings: in vivo, po
Summary of the method: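 H1975 NSCLC xenografts set up by subcutaneous inoculation of 3.0 × 10⁷ cells into nude mice. Dosing began at mean tumour size 50−150 mm³. Randomised mice received compound by ig gavage […] for 9 days. Vehicle control was 0.5% CMC-Na + 0.4% Tween80 at 10 mL/kg. Mortality and body weight were monitored during treatment.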

[31] = molecular target: Tyrosine-protein kinase JAK2 (Homo sapiens, UniProt O60674); test: Inhibition of wild type JAK2 (unknown origin) incubated for 5 mins by HTRF assay
[32] = molecular target: Tyrosine-protein kinase ABL1 (Homo sapiens, UniProt P00519); test: Inhibition of wild type ABL (unknown origin) incubated for 5 mins by HTRF assay
[33] = molecular target: Platelet-derived growth factor receptor alpha (Homo sapiens, UniProt P16234); test: Inhibition of wild type PDGFRalpha (unknown origin) incubated for 5 mins by HTRF assay
[34] = molecular target: Receptor-type tyrosine-protein kinase FLT3 (Homo sapiens, UniProt P36888); test: Inhibition of wild type FLT3 (unknown origin) incubated for 5 mins by HTRF assay
[35] = molecular target: RAC-alpha serine/threonine-protein kinase (Homo sapiens, UniProt P31749); test: Inhibition of wild type AKT1 (unknown origin) incubated for 5 mins by HTRF assay
[36] = molecular target: Proto-oncogene tyrosine-protein kinase Src (Homo sapiens, UniProt P12931); test: Inhibition of wild type SRC (unknown origin) incubated for 5 mins by HTRF assay
[37] = molecular target: Epidermal growth factor receptor (Homo sapiens, UniProt P00533);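 also: inhibition of wild-type EGFR read out by HTRF, with a 5 min incubation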
[38] = molecular target: Fibroblast growth factor receptor 2 (Homo sapiens, UniProt P21802); test: Inhibition of wild type FGFR2 (unknown origin) incubated for 5 mins by HTRF assay
[39] = molecular target: RAC-beta serine/threonine-protein kinase (Homo sapiens, UniProt P31751); test: Inhibition of wild type AKT2 (unknown origin) incubated for 5 mins by HTRF assay
[40] = molecular target: Tyrosine-protein kinase SYK (Homo sapiens, UniProt P43405); test: Inhibition of wild type SYK (unknown origin) incubated for 5 mins by HTRF assay
[41] = molecular target: Hepatocyte growth factor receptor (Homo sapiens, UniProt P08581); test: Inhibition of wild type c-Met (unknown origin) incubated for 5 mins by HTRF assay
[42] = molecular target: Platelet-derived growth factor receptor beta (Homo sapiens, UniProt P09619); test: Inhibition of wild type PDGFRbeta (unknown origin) incubated for 5 mins by HTRF assay
[43] = molecular target: ALK tyrosine kinase receptor (Homo sapiens, UniProt Q9UM73); test: Inhibition of wild type ALK (unknown origin) incubated for 5 mins by HTRF assay
[44] = Cmax in BALB/c mouse at 5 mg/kg, po after 24 hrs by LC/MS/MS method; format: ADME, organism-based; parameters: dose 5 mg/kg, route oral; settings: in vivo
[45] = test system: Mus musculus; test: AUC (0 to infinity) in BALB/c mouse at 5 mg/kg, po after 24 hrs by LC/MS/MS method; format: ADME, organism-based, Plasma; parameters: time infinity, dose 5 mg/kg, route oral; settings: in vivo, 24 h
[46] = test system: Mus musculus; test: Apparent clearance in BALB/c mouse at 5 mg/kg, po after 24 hrs by LC/MS/MS method; format: ADME, organism-based; parameters: dose 5 mg/kg, route oral; settings: in vivo, 24 h
[47] = Oral bioavailability in BALB/c mouse at 5 mg/kg after 24 hrs by LC/MS/MS method; format: ADME, organism-based; settings: in vivo
[48] = test system: Mus musculus; test: Apparent volume of distribution in BALB/c mouse at 5 mg/kg, po after 24 hrs by LC/MS/MS method; format: ADME, organism-based; parameters: dose 5 mg/kg, route oral; settings: in vivo

T1 sequence (Q12809 whole entry): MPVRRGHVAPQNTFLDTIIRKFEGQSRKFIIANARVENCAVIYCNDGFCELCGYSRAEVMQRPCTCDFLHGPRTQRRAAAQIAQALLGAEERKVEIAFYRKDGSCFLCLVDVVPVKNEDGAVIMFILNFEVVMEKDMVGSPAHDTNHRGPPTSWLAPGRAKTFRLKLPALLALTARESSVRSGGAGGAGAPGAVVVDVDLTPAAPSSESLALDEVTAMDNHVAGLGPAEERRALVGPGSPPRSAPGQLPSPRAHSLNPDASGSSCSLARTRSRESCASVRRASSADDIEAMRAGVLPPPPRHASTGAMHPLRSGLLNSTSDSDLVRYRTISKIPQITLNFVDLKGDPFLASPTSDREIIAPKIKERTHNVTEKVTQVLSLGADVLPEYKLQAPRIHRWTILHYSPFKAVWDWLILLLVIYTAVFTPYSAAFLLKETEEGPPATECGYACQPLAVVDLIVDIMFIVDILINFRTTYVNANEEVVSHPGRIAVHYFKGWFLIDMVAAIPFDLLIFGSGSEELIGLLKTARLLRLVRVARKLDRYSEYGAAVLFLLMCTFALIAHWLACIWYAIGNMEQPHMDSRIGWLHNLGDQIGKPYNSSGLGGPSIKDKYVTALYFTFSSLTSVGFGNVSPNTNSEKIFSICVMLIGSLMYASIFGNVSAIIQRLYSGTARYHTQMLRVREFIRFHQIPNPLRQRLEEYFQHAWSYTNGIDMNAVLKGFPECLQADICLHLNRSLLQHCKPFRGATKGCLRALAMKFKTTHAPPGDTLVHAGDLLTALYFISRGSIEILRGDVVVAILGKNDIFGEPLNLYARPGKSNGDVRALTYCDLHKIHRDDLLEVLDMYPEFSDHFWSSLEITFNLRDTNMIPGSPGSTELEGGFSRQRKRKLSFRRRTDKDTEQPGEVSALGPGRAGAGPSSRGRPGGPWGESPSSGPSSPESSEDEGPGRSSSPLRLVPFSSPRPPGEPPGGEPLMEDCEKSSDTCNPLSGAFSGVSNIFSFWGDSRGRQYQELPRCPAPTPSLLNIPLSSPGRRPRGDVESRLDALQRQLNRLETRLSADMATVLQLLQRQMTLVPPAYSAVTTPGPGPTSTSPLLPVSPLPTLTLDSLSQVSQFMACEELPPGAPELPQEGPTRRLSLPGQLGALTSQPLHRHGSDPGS
Cytochrome P450 2C19, sequence (P33261 whole entry): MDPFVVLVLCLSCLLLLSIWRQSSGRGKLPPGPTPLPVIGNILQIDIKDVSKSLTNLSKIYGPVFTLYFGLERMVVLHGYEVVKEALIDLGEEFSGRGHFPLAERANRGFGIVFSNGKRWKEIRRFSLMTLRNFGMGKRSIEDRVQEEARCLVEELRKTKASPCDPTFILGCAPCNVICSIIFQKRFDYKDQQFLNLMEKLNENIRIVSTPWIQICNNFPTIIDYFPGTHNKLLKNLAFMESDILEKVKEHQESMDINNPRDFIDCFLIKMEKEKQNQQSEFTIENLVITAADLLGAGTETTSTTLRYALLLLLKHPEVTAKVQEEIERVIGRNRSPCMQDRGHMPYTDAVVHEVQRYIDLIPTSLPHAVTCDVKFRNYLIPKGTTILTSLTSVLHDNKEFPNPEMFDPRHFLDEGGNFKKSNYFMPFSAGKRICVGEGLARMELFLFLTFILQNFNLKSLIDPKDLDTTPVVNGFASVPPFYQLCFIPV
Epidermal growth factor receptor (Homo sapiens, UniProt P00533, T790M), sequence (P00533 25-1210 T790M limits assumed): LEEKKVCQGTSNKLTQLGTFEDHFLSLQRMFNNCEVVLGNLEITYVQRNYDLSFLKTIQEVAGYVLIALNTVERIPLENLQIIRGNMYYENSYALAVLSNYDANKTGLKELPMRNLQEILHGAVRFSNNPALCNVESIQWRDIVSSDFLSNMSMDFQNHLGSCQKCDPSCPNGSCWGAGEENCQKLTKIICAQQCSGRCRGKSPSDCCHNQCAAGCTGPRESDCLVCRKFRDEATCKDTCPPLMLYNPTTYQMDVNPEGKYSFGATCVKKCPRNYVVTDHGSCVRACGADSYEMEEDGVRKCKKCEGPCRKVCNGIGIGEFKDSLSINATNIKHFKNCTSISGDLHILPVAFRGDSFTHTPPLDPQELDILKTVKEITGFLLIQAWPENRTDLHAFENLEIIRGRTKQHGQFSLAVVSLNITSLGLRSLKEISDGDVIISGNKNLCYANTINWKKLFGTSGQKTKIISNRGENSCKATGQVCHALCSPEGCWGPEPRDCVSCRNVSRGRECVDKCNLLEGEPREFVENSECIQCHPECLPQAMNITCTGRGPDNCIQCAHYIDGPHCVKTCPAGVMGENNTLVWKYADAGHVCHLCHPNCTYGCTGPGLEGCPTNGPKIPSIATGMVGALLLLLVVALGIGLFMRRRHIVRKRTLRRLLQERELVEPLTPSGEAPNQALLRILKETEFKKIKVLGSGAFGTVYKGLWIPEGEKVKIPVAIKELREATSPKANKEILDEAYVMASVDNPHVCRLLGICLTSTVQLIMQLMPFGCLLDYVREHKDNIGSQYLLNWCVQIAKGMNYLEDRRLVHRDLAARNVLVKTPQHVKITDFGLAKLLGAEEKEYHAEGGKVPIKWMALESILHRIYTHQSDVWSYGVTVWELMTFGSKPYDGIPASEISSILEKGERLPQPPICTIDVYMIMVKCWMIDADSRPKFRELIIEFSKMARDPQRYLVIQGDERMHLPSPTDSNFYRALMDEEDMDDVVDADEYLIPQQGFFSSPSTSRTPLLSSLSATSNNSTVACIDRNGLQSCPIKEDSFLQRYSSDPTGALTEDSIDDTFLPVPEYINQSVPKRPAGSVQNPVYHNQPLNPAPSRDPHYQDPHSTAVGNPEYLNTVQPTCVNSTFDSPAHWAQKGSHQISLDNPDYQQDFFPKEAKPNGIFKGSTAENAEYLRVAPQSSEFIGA
Cytochrome P450 2D6, sequence (P10635 whole entry): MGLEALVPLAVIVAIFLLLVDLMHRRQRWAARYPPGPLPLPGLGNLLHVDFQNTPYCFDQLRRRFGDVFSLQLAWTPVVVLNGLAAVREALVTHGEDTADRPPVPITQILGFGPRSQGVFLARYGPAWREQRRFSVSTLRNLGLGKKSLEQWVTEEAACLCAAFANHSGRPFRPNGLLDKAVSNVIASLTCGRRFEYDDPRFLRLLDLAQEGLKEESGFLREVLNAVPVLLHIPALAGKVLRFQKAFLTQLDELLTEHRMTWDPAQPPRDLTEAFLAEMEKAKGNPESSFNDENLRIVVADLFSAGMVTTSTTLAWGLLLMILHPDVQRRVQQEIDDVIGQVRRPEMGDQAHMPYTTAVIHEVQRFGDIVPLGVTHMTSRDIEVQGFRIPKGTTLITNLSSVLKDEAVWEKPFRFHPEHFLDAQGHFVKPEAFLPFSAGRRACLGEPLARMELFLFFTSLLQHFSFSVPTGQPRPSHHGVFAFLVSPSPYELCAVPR
Cytochrome P450 2C9, sequence (P11712 whole entry): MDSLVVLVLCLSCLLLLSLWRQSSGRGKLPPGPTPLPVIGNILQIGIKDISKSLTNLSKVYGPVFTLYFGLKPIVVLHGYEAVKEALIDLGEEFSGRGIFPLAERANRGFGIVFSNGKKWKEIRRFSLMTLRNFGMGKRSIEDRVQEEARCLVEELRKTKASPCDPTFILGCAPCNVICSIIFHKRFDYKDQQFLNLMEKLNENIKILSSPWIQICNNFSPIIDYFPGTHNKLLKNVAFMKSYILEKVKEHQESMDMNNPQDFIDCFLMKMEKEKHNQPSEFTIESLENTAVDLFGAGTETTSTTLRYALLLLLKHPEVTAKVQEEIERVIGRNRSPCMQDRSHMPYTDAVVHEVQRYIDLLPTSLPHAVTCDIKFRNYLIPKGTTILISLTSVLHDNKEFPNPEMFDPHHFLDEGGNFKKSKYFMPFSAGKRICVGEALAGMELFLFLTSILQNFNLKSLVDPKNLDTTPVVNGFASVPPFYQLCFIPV
Cytochrome P450 3A4, sequence (P08684 whole entry): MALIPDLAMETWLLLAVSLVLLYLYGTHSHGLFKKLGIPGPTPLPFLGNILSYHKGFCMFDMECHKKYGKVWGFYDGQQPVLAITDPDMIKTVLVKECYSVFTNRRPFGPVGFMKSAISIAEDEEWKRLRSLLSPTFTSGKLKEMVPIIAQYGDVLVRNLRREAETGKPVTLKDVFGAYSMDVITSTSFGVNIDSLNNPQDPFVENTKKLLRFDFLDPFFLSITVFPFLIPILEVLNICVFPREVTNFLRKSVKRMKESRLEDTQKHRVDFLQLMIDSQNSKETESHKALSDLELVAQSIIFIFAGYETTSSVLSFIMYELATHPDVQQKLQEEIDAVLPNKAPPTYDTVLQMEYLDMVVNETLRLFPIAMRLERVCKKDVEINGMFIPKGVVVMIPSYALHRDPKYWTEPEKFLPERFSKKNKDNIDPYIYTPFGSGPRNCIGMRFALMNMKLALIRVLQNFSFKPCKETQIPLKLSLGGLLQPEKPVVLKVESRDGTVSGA
Proto-oncogene tyrosine-protein kinase Src, sequence (P12931 2-536 limits assumed): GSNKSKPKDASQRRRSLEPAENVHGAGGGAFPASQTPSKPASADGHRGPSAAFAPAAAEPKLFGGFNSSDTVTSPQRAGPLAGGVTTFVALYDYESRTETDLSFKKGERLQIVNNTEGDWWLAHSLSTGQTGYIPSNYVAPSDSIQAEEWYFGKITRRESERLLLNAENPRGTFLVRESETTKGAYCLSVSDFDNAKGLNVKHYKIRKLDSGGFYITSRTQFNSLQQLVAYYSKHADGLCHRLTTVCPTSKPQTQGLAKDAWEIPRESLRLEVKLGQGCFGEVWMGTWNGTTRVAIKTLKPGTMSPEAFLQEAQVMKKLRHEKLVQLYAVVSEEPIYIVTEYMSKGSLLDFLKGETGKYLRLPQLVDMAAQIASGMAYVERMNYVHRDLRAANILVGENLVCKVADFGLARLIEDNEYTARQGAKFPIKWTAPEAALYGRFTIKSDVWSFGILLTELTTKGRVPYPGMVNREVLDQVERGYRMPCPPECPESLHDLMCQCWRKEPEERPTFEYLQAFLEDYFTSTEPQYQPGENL

Row | Compound | inhibition at 1 µM [2] [%] | inhibition at 10 µM [5] [%] | bioavailability [6] [%] | IC50 [7] [µM] | IC50 [8] [µM] | IC50 [9] [µM] | IC50 [10] [µM] | microsomal CLint at 1 µM [12] [µL/min/mg] | IC50 [13] [µM] | IC50 [15] [µM] | Cmax [16] [nM] | Vz [17] [L/kg] | microsomal CLint at 1 µM [19] [µL/min/mg] | CL/F [20] [mL/min/kg] | microsomal CLint at 1 µM [22] [µL/min/mg] | microsomal CLint at 1 µM [23] [µL/min/mg] | microsomal CLint at 1 µM [24] [µL/min/mg] | IC50 [26] [µM] | AUC(0-inf) [27] [µM·h] | also measured
1 | COc1cc(N)c(Cl)cc1C(=O)NC1CCN(CCCOc2ccc(F)cc2)CC1OC (stereo not drawn) [CISAPRIDE] | 92.4 |  |  |  |  |  |  |  |  |  |  |  |  |  |  |  |  |  |  | inhibition at 0.1 µM [1]: 65.5%
2 | CN(C)C/C=C(\F)C(=O)Nc1cc2c(Nc3ccc(F)c(Cl)c3)ncnc2cc1O[C@H]1CCOC1 | 0 | 14.8 | 84.7 | 1.24 | > 10 | > 10 | > 10 | 39 | 0.00552 | > 10 | 940 | 9.69 | 12 | 30 | 2 | 14 | 31 | > 10 | 10.4 | T/C [3]: 19.5%; T/C [4]: 9.4%; IC50 [11]: 0.149 µM; inhibition of growth at 5 µM [14]: 11.5%; Kp at 6 h [18]: 25; IC50 [21]: 0.13 µM; Kp at 6 h [25]: 0.79; T/C [28]: 42.5%; inhibition [29]: Dose-dependent effect; Activity [30]: Non-toxic
3 | COc1cc2ncnc(Nc3ccc(F)c(Cl)c3)c2cc1NC(=O)/C(F)=C/CN(C)C | 2.55 | 18.4 | 98.5 |  | > 10 | > 10 | > 10 | 194 | 0.00667 | > 10 | 790 | 14 | 45 | 50 | 14 | 18 | 128 | > 10 | 7.67 | IC50 [31]: > 10 µM; IC50 [32]: 2.26 µM; IC50 [33]: 3.6 µM; IC50 [34]: 6.81 µM; IC50 [35]: > 10 µM; IC50 [36]: 1.73 µM; IC50 [37]: 0.0002 µM; IC50 [38]: > 10 µM; IC50 [39]: > 10 µM; IC50 [40]: > 10 µM; IC50 [41]: > 10 µM; IC50 [42]: 2.1 µM; IC50 [43]: > 10 µM
4 | COc1cc2ncnc(Nc3ccc(F)c(Cl)c3)c2cc1NC(=O)/C(F)=C\CN1CCCCC1 |  |  |  | 1.01 |  |  |  |  |  |  |  |  |  |  |  |  |  |  |  | Cmax [44]: 90 nM; AUC [45]: 14.7 µM·min; CL(app) [46]: 120 mL/min/kg; bioavailability [47]: 16.5%; Vz [48]: 12.2 L/kg
